Key:
[1] = biological target: Kappa-type opioid receptor (Cavia porcellus, UniProt P41144); test: Displacement of [3H]DPN from guinea pig kappa opioid receptor expressed in CHOK1 cell membranes
Procedure, shortened: (§1)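 Competition binding with the radioligand [3H]-DPN on membranes from CHO-K1 cells stably transfected with human recombinant μ or δ opioid receptor or guinea pig κ opioid receptor. Affinity is reported as pKi.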

Liver [2] = test: (§2) Half life in dog liver microsomes; type: ADME, Canis lupus familiaris, microsome; details: microsomes
Mu-type opioid receptor [3] = biological target: T1, Mu-type opioid receptor (Homo sapiens, UniProt P35372); test: Displacement of [3H]DPN from recombinant human mu opioid receptor expressed in CHOK1 cell membranes; procedure, shortened: as §1
T1 sequence (P35372 whole entry): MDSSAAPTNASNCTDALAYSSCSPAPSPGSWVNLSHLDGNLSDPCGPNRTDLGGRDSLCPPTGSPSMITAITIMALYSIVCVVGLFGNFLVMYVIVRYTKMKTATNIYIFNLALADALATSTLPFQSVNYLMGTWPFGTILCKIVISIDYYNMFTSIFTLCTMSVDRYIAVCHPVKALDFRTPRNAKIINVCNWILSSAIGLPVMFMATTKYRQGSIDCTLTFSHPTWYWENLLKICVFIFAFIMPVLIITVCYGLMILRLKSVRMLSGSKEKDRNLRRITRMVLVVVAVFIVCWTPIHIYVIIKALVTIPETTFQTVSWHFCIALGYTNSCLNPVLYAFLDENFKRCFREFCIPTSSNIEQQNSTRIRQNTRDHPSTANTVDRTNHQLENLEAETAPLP

[4] = biological target: Delta-type opioid receptor (Homo sapiens, UniProt P41143); test: Displacement of [3H]DPN from recombinant human delta opioid receptor expressed in CHOK1 cell membranes; procedure, shortened: as §1
Sequence of Delta-type opioid receptor (P41143 whole entry): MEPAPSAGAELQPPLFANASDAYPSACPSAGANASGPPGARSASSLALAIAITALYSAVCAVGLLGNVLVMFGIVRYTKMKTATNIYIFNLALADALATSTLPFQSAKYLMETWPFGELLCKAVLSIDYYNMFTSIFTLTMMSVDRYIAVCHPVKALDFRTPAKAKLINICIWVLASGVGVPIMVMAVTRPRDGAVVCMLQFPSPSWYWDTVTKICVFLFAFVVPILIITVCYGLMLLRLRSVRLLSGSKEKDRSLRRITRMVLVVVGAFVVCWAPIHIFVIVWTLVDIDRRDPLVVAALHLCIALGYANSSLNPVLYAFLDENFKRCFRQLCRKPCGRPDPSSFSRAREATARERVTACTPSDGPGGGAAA

Mu-type opioid receptor [5] = biological target: T1, Mu-type opioid receptor; test: Intrinsic activity at recombinant human mu opioid receptor expressed in CHOK1 cells by [35S]GTPgammaS binding assay relative to DAMGO; type: functional, cell-based
Procedure, shortened: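 Membranes from CHO-K1 cells stably transfected with human recombinant μ-opioid receptor; agonist activity measured as [35S]-GTPγS binding. Maximum compound-evoked response minus basal, expressed as percentage of the maximum response evoked by DAMGO.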

[6] = as §2; type: ADME, Canis lupus familiaris, microsome; details: liver microsomes
[7] = Half life in rat liver microsomes; type: ADME, microsome; details: liver microsomes
[8] = (§3) Half life in human liver microsomes; type: ADME, microsome; details: liver microsomes
Liver [9] = test: as §3; type: ADME, microsome; details: microsomes

Sequence of Kappa-type opioid receptor (P41144 whole entry): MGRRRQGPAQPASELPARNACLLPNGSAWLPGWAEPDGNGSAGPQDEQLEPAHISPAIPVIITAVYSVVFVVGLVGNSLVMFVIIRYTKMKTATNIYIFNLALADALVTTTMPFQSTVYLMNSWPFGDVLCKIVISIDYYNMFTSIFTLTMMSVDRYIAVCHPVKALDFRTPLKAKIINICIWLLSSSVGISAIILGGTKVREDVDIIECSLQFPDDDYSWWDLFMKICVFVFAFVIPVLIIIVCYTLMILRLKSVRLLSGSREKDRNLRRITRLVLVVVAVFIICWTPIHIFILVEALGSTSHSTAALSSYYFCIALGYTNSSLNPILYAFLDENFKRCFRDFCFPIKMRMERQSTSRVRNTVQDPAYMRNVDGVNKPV

SMILES	Ki [1] [nM]	Ki (Mu-type opioid receptor [3]) [nM]	Ki [4] [nM]	Intrinsic activity (Mu-type opioid receptor [5]) [%]	also measured
NC(=O)c1cccc(C2C[C@H]3CC[C@H](C2)N3CCCOc2ccccc2)c1 (some centres not stated) [listing 1 of 2 here]	31.6	6.31	100	–	t1/2 (Liver [2]): 6 min
CCCCCCCN1[C@@H]2CC[C@@H]1CC(c1cccc(C(N)=O)c1)C2 (some centres not stated)	–	–	–	38	–
NC(=O)c1cccc(C2C[C@H]3CC[C@H](C2)N3CCCOc2ccccc2)c1 (some centres not stated) [listing 2 of 2 here]	–	–	–	95	–
Oc1cccc(C2CC3CCC(C2)N3CCCc2ccccc2)c1 (mixture of isomers)	–	0.158	1.26	22	–
NC(=O)c1cccc(C2C[C@H]3CC[C@H](C2)N3CCCOc2ccccc2)c1 (relative stereo) [listing 1 of 2 here]	0.794	0.2	3.98	–	half-life [6]: 7 min; half-life [7]: 2 min; half-life [8]: > 90 min
CCCCCCCN1[C@@H]2CC[C@@H]1CC(c1cccc(C(N)=O)c1)C2 (relative stereo)	–	–	–	28	–
NC(=O)c1cccc(C2C[C@H]3CC[C@H](C2)N3CC(O)Cc2ccccc2)c1 (relative stereo)	–	–	–	3	–
NC(=O)c1cccc(C2C[C@H]3CC[C@H](C2)N3CCCOc2ccccc2)c1 (relative stereo) [listing 2 of 2 here]	–	–	–	0	–
Oc1cccc(C2C[C@H]3CC[C@H](C2)N3CCCc2ccccc2)c1 (relative stereo; 12a) [listing 1 of 2 here]	0.1	0.1	0.794	–	half-life [6]: 2 min; half-life [7]: 2 min; half-life [8]: 15 min
Oc1cccc(C2C[C@H]3CC[C@H](C2)N3CCCc2ccccc2)c1 (relative stereo; 12a) [listing 2 of 2 here]	–	–	–	22	–
Oc1cccc(C2C[C@H]3CC[C@H](C2)N3CCCc2ccccc2)c1 (relative stereo; 12b) [listing 1 of 2 here]	7.94	5.01	63.1	–	t1/2 (Liver [9]): 27 min
Oc1cccc(C2C[C@H]3CC[C@H](C2)N3CCCc2ccccc2)c1 (relative stereo; 12b) [listing 2 of 2 here]	–	–	–	64	–
CCCCCCCN1[C@@H]2CC[C@@H]1CC(c1cccc(O)c1)C2 (relative stereo; 17a) [listing 1 of 2 here]	0.251	0.251	2.51	–	t1/2 (Liver [2]): 2 min; half-life [7]: 3 min; t1/2 (Liver [9]): 10 min
CCCCCCCN1[C@@H]2CC[C@@H]1CC(c1cccc(O)c1)C2 (relative stereo; 17a) [listing 2 of 2 here]	–	–	–	26	–
CCCCCCCN1[C@@H]2CC[C@@H]1CC(c1cccc(O)c1)C2 (relative stereo; 17b)	–	–	–	62	–
Oc1cccc(C2C[C@H]3CC[C@H](C2)N3Cc2c(F)cccc2F)c1 (relative stereo; 18a) [listing 1 of 2 here]	5.01	15.8	158	–	half-life [6]: 20 min; half-life [7]: 2 min; t1/2 (Liver [9]): 29 min
Oc1cccc(C2C[C@H]3CC[C@H](C2)N3Cc2c(F)cccc2F)c1 (relative stereo; 18a) [listing 2 of 2 here]	–	–	–	36	–
Oc1cccc(C2C[C@H]3CC[C@H](C2)N3Cc2c(F)cccc2F)c1 (relative stereo; 18b) [listing 1 of 2 here]	126	631	2510	–	t1/2 (Liver [2]): 13 min; t1/2 (Liver [9]): 75 min
Oc1cccc(C2C[C@H]3CC[C@H](C2)N3Cc2c(F)cccc2F)c1 (relative stereo; 18b) [listing 2 of 2 here]	–	–	–	48	–
Oc1cccc(C2C[C@H]3CC[C@H](C2)N3CCCOc2ccccc2)c1 (relative stereo; 19a) [listing 1 of 2 here]	0.251	0.1	1.58	–	t1/2 (Liver [2]): 9 min; half-life [7]: 2 min; half-life [8]: 25 min
Oc1cccc(C2C[C@H]3CC[C@H](C2)N3CCCOc2ccccc2)c1 (relative stereo; 19a) [listing 2 of 2 here]	–	–	–	9	–
Oc1cccc(C2C[C@H]3CC[C@H](C2)N3CCCOc2ccccc2)c1 (relative stereo; 19b) [listing 1 of 2 here]	20	3.16	63.1	–	t1/2 (Liver [2]): 2 min; t1/2 (Liver [9]): 20 min
Oc1cccc(C2C[C@H]3CC[C@H](C2)N3CCCOc2ccccc2)c1 (relative stereo; 19b) [listing 2 of 2 here]	–	–	–	85	–
CC(C)(C)c1ccc(CN2[C@@H]3CC[C@@H]2CC(c2cccc(O)c2)C3)cc1 (relative stereo; 20a) [listing 1 of 2 here]	0.1	0.1	0.501	–	half-life [6]: 5 min; half-life [7]: 2 min; t1/2 (Liver [9]): 16 min
CC(C)(C)c1ccc(CN2[C@@H]3CC[C@@H]2CC(c2cccc(O)c2)C3)cc1 (relative stereo; 20a) [listing 2 of 2 here]	–	–	–	100	–
CC(C)(C)c1ccc(CN2[C@@H]3CC[C@@H]2CC(c2cccc(O)c2)C3)cc1 (relative stereo; 20b) [listing 1 of 2 here]	3.16	2	31.6	–	t1/2 (Liver [2]): 7 min; t1/2 (Liver [9]): 67 min
CC(C)(C)c1ccc(CN2[C@@H]3CC[C@@H]2CC(c2cccc(O)c2)C3)cc1 (relative stereo; 20b) [listing 2 of 2 here]	–	–	–	97	–

SMILES	Ki [1] [nM]	Ki (Mu-type opioid receptor [3]) [nM]	Ki [4] [nM]	Intrinsic activity (Mu-type opioid receptor [5]) [%]	also measured
O=C1c2ccccc2C(=O)N1CCCCN1[C@@H]2CC[C@@H]1CC(c1cccc(O)c1)C2 (relative stereo; 21a) [listing 1 of 2 here]	0.794	0.794	25.1	–	half-life [6]: 11 min; half-life [7]: 18 min; half-life [8]: 33 min
O=C1c2ccccc2C(=O)N1CCCCN1[C@@H]2CC[C@@H]1CC(c1cccc(O)c1)C2 (relative stereo; 21a) [listing 2 of 2 here]	–	–	–	26	–
O=C1c2ccccc2C(=O)N1CCCCN1[C@@H]2CC[C@@H]1CC(c1cccc(O)c1)C2 (relative stereo; 21b)	–	–	–	97	–
O=C(CN1[C@@H]2CC[C@@H]1CC(c1cccc(O)c1)C2)C1CCCCC1 (relative stereo; 22a)	–	–	–	33	–
O=C(CN1[C@@H]2CC[C@@H]1CC(c1cccc(O)c1)C2)C1CCCCC1 (relative stereo; 22b) [listing 1 of 2 here]	0.794	2	20	–	t1/2 (Liver [9]): 13 min
O=C(CN1[C@@H]2CC[C@@H]1CC(c1cccc(O)c1)C2)C1CCCCC1 (relative stereo; 22b) [listing 2 of 2 here]	–	–	–	57	–
Oc1cccc(C2C[C@H]3CC[C@H](C2)N3CC(O)Cc2ccccc2)c1 (relative stereo; 23a) [listing 1 of 2 here]	–	0.251	6.31	–	half-life [6]: 2 min; half-life [7]: 2 min; t1/2 (Liver [9]): 32 min
Oc1cccc(C2C[C@H]3CC[C@H](C2)N3CC(O)Cc2ccccc2)c1 (relative stereo; 23a) [listing 2 of 2 here]	–	–	–	1	–
Oc1cccc(C2C[C@H]3CC[C@H](C2)N3CC(O)Cc2ccccc2)c1 (relative stereo; 23b) [listing 1 of 2 here]	20	10	251	–	t1/2 (Liver [9]): > 90 min
Oc1cccc(C2C[C@H]3CC[C@H](C2)N3CC(O)Cc2ccccc2)c1 (relative stereo; 23b) [listing 2 of 2 here]	–	–	–	36	–
NC(=O)c1cccc(C2C[C@H]3CC[C@H](C2)N3CCCc2ccccc2)c1 (relative stereo; 24a)	–	–	–	24	–
NC(=O)c1cccc(C2C[C@H]3CC[C@H](C2)N3CCCc2ccccc2)c1 (relative stereo; 24b)	–	–	–	48	–
NC(=O)c1cccc(C2C[C@H]3CC[C@H](C2)N3Cc2c(F)cccc2F)c1 (relative stereo; 26a)	–	–	–	26	–
NC(=O)c1cccc(C2C[C@H]3CC[C@H](C2)N3Cc2c(F)cccc2F)c1 (relative stereo; 26b)	–	–	–	19	–
CC(C)(C)c1ccc(CN2[C@@H]3CC[C@@H]2CC(c2cccc(C(N)=O)c2)C3)cc1 (relative stereo; 28a)	–	–	–	92	–
CC(C)(C)c1ccc(CN2[C@@H]3CC[C@@H]2CC(c2cccc(C(N)=O)c2)C3)cc1 (relative stereo; 28b) [listing 1 of 2 here]	31.6	10	200	–	–
CC(C)(C)c1ccc(CN2[C@@H]3CC[C@@H]2CC(c2cccc(C(N)=O)c2)C3)cc1 (relative stereo; 28b) [listing 2 of 2 here]	–	–	–	73	–
NC(=O)c1cccc(C2C[C@H]3CC[C@H](C2)N3CCCCN2C(=O)c3ccccc3C2=O)c1 (relative stereo; 29a)	–	–	–	0	–
NC(=O)c1cccc(C2C[C@H]3CC[C@H](C2)N3CCCCN2C(=O)c3ccccc3C2=O)c1 (relative stereo; 29b) [listing 1 of 2 here]	–	31.6	200	–	t1/2 (Liver [2]): 11 min
NC(=O)c1cccc(C2C[C@H]3CC[C@H](C2)N3CCCCN2C(=O)c3ccccc3C2=O)c1 (relative stereo; 29b) [listing 2 of 2 here]	–	–	–	75	–
NC(=O)c1cccc(C2C[C@H]3CC[C@H](C2)N3CC(=O)C2CCCCC2)c1 (relative stereo; 30a) [listing 1 of 2 here]	0.1	0.158	2	–	t1/2 (Liver [2]): 21 min; half-life [7]: 70 min; half-life [8]: > 90 min
NC(=O)c1cccc(C2C[C@H]3CC[C@H](C2)N3CC(=O)C2CCCCC2)c1 (relative stereo; 30a) [listing 2 of 2 here]	–	–	–	41	–
NC(=O)c1cccc(C2C[C@H]3CC[C@H](C2)N3CC(=O)C2CCCCC2)c1 (relative stereo; 30b)	–	–	–	93	–
NC(=O)c1cccc(C2C[C@H]3CC[C@H](C2)N3CC(O)Cc2ccccc2)c1 (stereo in doubt; 31b)	–	–	–	39	–
C[C@H]1CN(C[C@H](Cc2ccccc2)C(=O)NCC(=O)O)CC[C@@]1(C)c1cccc(O)c1 [ALVIMOPAN]	5.01	–	5.01	-6	half-life [6]: > 90 min; half-life [7]: > 90 min; half-life [8]: > 90 min
C[N+]1(CC2CC2)CC[C@]23c4c5ccc(O)c4O[C@H]2C(=O)CC[C@@]3(O)[C@H]1C5 (some centres not stated) [METHYLNALTREXONE]	20	7.94	–	24	half-life [6]: > 90 min; half-life [7]: > 90 min; half-life [8]: > 90 min

From ChEMBL document CHEMBL4020770, “Discovery of N-substituted-endo-3-(8-aza-bicyclo[3.2.1]oct-3-yl)-phenol and -phenyl carboxamide series of μ-opioid receptor antagonists” (Bioorg Med Chem Lett, 2017)
